Assay [1] has as its system Trypanosoma cruzi. Briefly: Antiparasitic activity against Trypanosoma cruzi T2 epimastigotes assessed as growth inhibition at 25 uM after 5 days. It counts as functional. An outline of the steps: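 Late-log epimastigotes were grown axenically at 28 °C in BHI-tryptose with 5% fetal calf serum and seeded at 2×10^6/mL in medium containing compound (DMSO stock; final DMSO ≤1%, 1% DMSO control). Growth was read as A590 at day 0 and day 5. Inhibition = {1 − [(Ap − A0p)/(Ac − A0c)]} × 100. Means of two experiments.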

The nature of assay [2]: Selectivity for Trypanosoma cruzi triosephosphate isomerase over human triosephosphate isomerase.
Assay [3] addresses Triosephosphate isomerase, glycosomal (Trypanosoma cruzi) (UniProt P52270). Briefly: Inhibition of Trypanosoma cruzi triosephosphate isomerase at 400 uM after 2 hrs. Summed up:
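Recombinant E. coli-expressed enzyme, dialyzed into 100 mM triethanolamine/10 mM EDTA pH 7.4, was incubated with compound (DMSO stock) in 100 mM triethanolamine, 10 mM EDTA, pH 7.4, 10% DMSO at 36 °C for 2 h. An aliquot was then assayed for activity (glyceraldehyde 3-phosphate to dihydroxyacetone phosphate, α-glycerol phosphate dehydrogenase-coupled) with 5 ng enzyme. Irreversible inhibition was scored as loss of activity; means of two experiments.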

Calls of active or inactive are those of the source. How the calls were made is not given here. Some results are limits rather than exact numbers.

Sequence of Triosephosphate isomerase, glycosomal (Trypanosoma cruzi) (P52270 whole entry): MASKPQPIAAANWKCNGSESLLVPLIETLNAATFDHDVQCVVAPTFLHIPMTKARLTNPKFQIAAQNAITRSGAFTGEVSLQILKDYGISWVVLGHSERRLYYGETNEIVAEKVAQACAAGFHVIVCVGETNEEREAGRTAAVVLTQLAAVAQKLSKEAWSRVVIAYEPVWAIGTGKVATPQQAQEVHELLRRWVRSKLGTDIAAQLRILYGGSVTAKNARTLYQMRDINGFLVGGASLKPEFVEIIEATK

Turning to `Cc1c(CNc2cccc3ccccc23)no[n+]1[O-]`, the result in assay [1] was Active. In addition, in assay [2], the Ratio was above 4. Also, in assay [3], the inhibition (in general, how much of the control response was suppressed) stood at 41%.

On to `Cc1c(C=O)no[n+]1[O-]`, for which the result in assay [1] was Active. Besides, the Ratio in assay [2] is above 4. Also, the inhibition in assay [3] came out at 27%.

With `Cc1c(C(=O)Nc2ccccc2)[n+]([O-])c2cc(CNC/C=C/c3ccccc3)ccc2[n+]1[O-]`, the outcome in assay [1] was Active. For the same compound, the Ratio in assay [2] was above 4. In addition, the inhibition in assay [3] was determined as 23%.

For the compound `O=C(/C=C/c1ccc([N+](=O)[O-])o1)N1CCN(C/C=C/c2ccccc2)CC1`, the outcome in assay [1] was Active. Further, in assay [2], the Ratio is above 4. For the same compound, the inhibition in assay [3] came out at 0%.

`CCCCNC(=O)N/N=C/c1ccc([N+](=O)[O-])s1`: the result in assay [1] was Active. In assay [2], the Ratio was above 4. This compound yielded an inhibition in assay [3] of 18%.

Turning to `CN(CCCN(C)Cc1cccc2ccccc12)Cc1cccc2ccccc12`, in assay [1], the outcome was Active. In addition, in assay [2], the Ratio was above 4. The compound further showed an inhibition in assay [3] of 55%.

In the case of `COCCNC(=O)/C=C/c1ccc([N+](=O)[O-])o1`, in assay [1], the outcome was Active. The Ratio in assay [2] is above 4. Further, the inhibition in assay [3] is 0%.

Consider `[O-][n+]1onc(-c2ccccc2)c1CN1CCN(c2ncccn2)CC1`, for which the outcome in assay [1] was Active. In addition, the Ratio in assay [2] is above 4. The inhibition in assay [3] amounted to 8%.

As to `[O-][n+]1onc2ccc(CBr)cc21`, in assay [1], the result was Active. The Ratio in assay [2] was above 4. Besides, in assay [3], the inhibition stood at 10%.

As to `O=c1c2cc([N+](=O)[O-])ccc2n2n1CCOCC2`, in assay [1], the result was Active. Further, the Ratio in assay [2] was above 4. The inhibition in assay [3] was determined as 12%.

`C=CCNC(=S)N/N=C/c1ccc([N+](=O)[O-])s1`: in assay [1], the result was Active. Besides, the Ratio in assay [2] was above 4. In assay [3], this compound came in with an inhibition of 58%.

In the case of `[O-][n+]1onc2ccc(/C=C\[S+]([O-])c3ccccc3)cc21` (stereo unspecified), the outcome in assay [1] was Active. For the same compound, in assay [2], the Ratio is above 4. This compound also showed an inhibition in assay [3] of 69%.

Consider `Cn1c2ccc(Cl)cc2c(-c2ccccc2)[n+]1[O-]`, for which, in assay [1], the outcome was Active. The Ratio in assay [2] is above 4. This compound also gave an inhibition in assay [3] of 16%.

With `CCCN(CCCCCn1nc(OCc2ccccc2)c2cc([N+](=O)[O-])ccc21)CCC(C)C1CC=C(C)CC1` (stereo unspecified), the result in assay [1] was Active. Further, the Ratio in assay [2] is above 4. Also, in assay [3], the inhibition came to 11%.

For the compound `COc1ccc(C=O)cc1-c1cc(C=O)ccc1O`, the outcome in assay [1] was Active. Further, the Ratio in assay [2] is above 4. This compound also gave an inhibition in assay [3] of 32%.

Turning to `O=Cc1ccc(OCc2ccc3no[n+]([O-])c3c2)cc1`, the outcome in assay [1] was Active. Further, the Ratio in assay [2] is above 4. For the same compound, in assay [3], the inhibition was found to be 0%.

As for `O=C(Oc1ccccc1)N1CCOCC1`, in assay [1], the result was Active. Besides, the Ratio in assay [2] was above 4. For the same compound, the inhibition in assay [3] came out at 26%.

With `CCCCNC(=O)N/N=C/c1c(-c2ccccc2)no[n+]1[O-]`, the result in assay [1] was Active. The Ratio in assay [2] is above 4. The inhibition in assay [3] is 27%.

In the case of `CCCCNS(=O)(=O)NCCCC`, in assay [1], the result was Active. In assay [2], the Ratio is above 4. In addition, in assay [3], the inhibition came out at 0%.

In the case of `O=S(=O)(/C=C/c1ccc2no[n+]([O-])c2c1)c1ccc(F)cc1`, in assay [1], the result was Active. Also, the Ratio in assay [2] was above 4. The inhibition in assay [3] was determined as 15%.

As for `CC(=O)NCc1ccccc1`, the result in assay [1] was Active. For the same compound, in assay [2], the Ratio was above 4. Further, the inhibition in assay [3] is 32%.

With `O=S(=O)(NC1CCCCC1)NC1CCCCC1`, the result in assay [1] was Active. Besides, the Ratio in assay [2] is above 4. Besides, the inhibition in assay [3] was 0%.

As for `O=c1c2cc([N+](=O)[O-])ccc2n2n1CCCCC2`, the result in assay [1] was Active. Besides, in assay [2], the Ratio was above 4. Moreover, the inhibition in assay [3] worked out at 4%.

For `COC(=O)/C=C/c1ccc2no[n+]([O-])c2c1`, the outcome in assay [1] was Active. In addition, the Ratio in assay [2] was above 4. Besides, the inhibition in assay [3] was 8%.

Turning to `Cc1ccc(-n2cc(C)[n+]([O-])c2)cc1`, the result in assay [1] was Active. Besides, the Ratio in assay [2] was above 4. In assay [3], this compound yielded an inhibition of 13%.

Consider `Cc1nnc[n+]([O-])c1/C=C/c1ccc([N+](=O)[O-])o1`, for which the outcome in assay [1] was Active. For the same compound, in assay [2], the Ratio is above 4. Further, the inhibition in assay [3] was found to be 38%.

With `CNC(=S)N/N=C/C=C/c1ccc([N+](=O)[O-])o1`, in assay [1], the result was Active. Moreover, the Ratio in assay [2] is above 4. For the same compound, the inhibition in assay [3] was determined as 9%.

As to `CC1[N+]([O-])=c2ccc(Cc3ccccc3)cc2=[N+]1[O-]` (stereo unspecified), in assay [1], the outcome was Active. Further, in assay [2], the Ratio was above 4. The same compound gave an inhibition in assay [3] of 25%.

With `O=C(/C=C/c1ccc2c(c1)OCO2)c1ccccc1O`, the result in assay [1] was Active. Further, in assay [2], the Ratio is above 4. This compound also registered an inhibition in assay [3] of 29%.

With `CCCCCCNC(=O)N/N=C/c1ccc2no[n+]([O-])c2c1`, in assay [1], the result was Active. In assay [2], the Ratio was above 4. This compound also gave an inhibition in assay [3] of 43%.

`CC1(C)[N+]([O-])=c2ccc(/C=C/c3ccccc3)cc2=[N+]1[O-]`: in assay [1], the result was Active. For the same compound, in assay [2], the Ratio was above 4. The same compound yielded an inhibition in assay [3] of 0%.

For the compound `[O-][n+]1onc(-c2ccccc2)c1CN1CCSCC1`, the result in assay [1] was Active. For the same compound, the Ratio in assay [2] was above 4. Also, in assay [3], the inhibition came to 47%.

As for `[O-][n+]1onc2ccc(/C=N/N=C/c3ccccc3O)cc21`, in assay [1], the result was Active. In addition, the Ratio in assay [2] is above 4. The compound also displayed an inhibition in assay [3] of 24%.

`COC(=O)N/N=C/c1ccc2nonc2c1`: the outcome in assay [1] was Active. Also, the Ratio in assay [2] is above 4. In assay [3], this compound had an inhibition of 16%.

For `CC1(C)[N+]([O-])=c2ccc(COc3ccc(C=O)cc3)cc2=[N+]1[O-]`, the outcome in assay [1] was Active. Besides, the Ratio in assay [2] was above 4. This compound returned an inhibition in assay [3] of 26%.

`C/C(=C\c1ccc(N(C)C)cc1)[N+](=O)[O-]`: in assay [1], the outcome was Active. For the same compound, the Ratio in assay [2] was above 4. Further, in assay [3], the inhibition was 24%.

Take `CN(C)CCCNS(=O)(=O)NCCCN(C)C`: in assay [1], the result was Active. Further, the Ratio in assay [2] was above 4. Also, the inhibition in assay [3] is 0%.

For the compound `Cc1nnc(C)[n+]([O-])c1/C=C/c1ccc(N(C)C)cc1`, the outcome in assay [1] was Active. Also, the Ratio in assay [2] is above 4. Moreover, the inhibition in assay [3] was found to be 26%.

On to `O=C(N/N=C/c1ccc([N+](=O)[O-])o1)N1CCOCC1`, for which, in assay [1], the outcome was Active. In assay [2], the Ratio is above 4. Besides, in assay [3], the inhibition was 0%.

On to `C=CCNC(=S)N/N=C/c1ccc([N+](=O)[O-])o1`, for which, in assay [1], the outcome was Active. In addition, the Ratio in assay [2] is above 4. This compound registered an inhibition in assay [3] of 6%.

For `[O-][n+]1onc(-c2ccccc2)c1CNc1ccc(Br)cc1`, the result in assay [1] was Active. The Ratio in assay [2] was above 4. Besides, the inhibition in assay [3] is 48%.

Turning to `O=[N+]([O-])c1ccccc1/C=N/N1CCOCC1`, in assay [1], the outcome was Active. The Ratio in assay [2] was above 4. For the same compound, the inhibition in assay [3] amounted to 28%.

Take `CC(=O)Oc1c(C)c(C)c2c(c1C)CCC(C)(C(=O)NCCOc1c(S(=O)(=O)c3ccccc3)no[n+]1[O-])O2` (stereo unspecified): the outcome in assay [1] was Active. Besides, in assay [2], the Ratio is above 4. Further, in assay [3], the inhibition was found to be 25%.

For the compound `Nc1ccc2c(c1)[n+]([O-])c1cc(Cl)ccc1[n+]2[O-]`, the result in assay [1] was Active. Moreover, the Ratio in assay [2] is above 4. For the same compound, in assay [3], the inhibition worked out at 64%.

For the compound `CCCCCCOC(=O)N/N=C/c1no[n+]([O-])c1C`, the outcome in assay [1] was Active. Besides, in assay [2], the Ratio was above 4. The same compound yielded an inhibition in assay [3] of 17%.

With `C=CCNC(=S)N/N=C/c1ccc2c(c1)=[N+]([O-])C(C)(C)[N+]=2[O-]`, the outcome in assay [1] was Active. Further, the Ratio in assay [2] is above 4. Also, the inhibition in assay [3] is 33%.

On to `C=CCNC(=S)N/N=C/c1ccc2c(c1)[n+]([O-])c(C)c(C)[n+]2[O-]`, for which, in assay [1], the outcome was Active. In addition, in assay [2], the Ratio was above 4. Besides, the inhibition in assay [3] turned out to be 42%.

Turning to `O=[N+]([O-])c1ccc2c(c1)[n+]([O-])c1n2CCC1`, in assay [1], the outcome was Active. In assay [2], the Ratio is above 4. The compound further displayed an inhibition in assay [3] of 35%.

Regarding `CC1(C)[N+]([O-])=c2ccc(CN3CCN(C/C=C/c4ccccc4)CC3)cc2=[N+]1[O-]`, in assay [1], the outcome was Active. The Ratio in assay [2] is above 4. This compound returned an inhibition in assay [3] of 31%.

Regarding `[O-][n+]1onc2ccc(/C=C/[S+]([O-])c3ccccc3)cc21` (stereo unspecified), in assay [1], the outcome was Active. The Ratio in assay [2] is above 4. Further, in assay [3], the inhibition worked out at 28%.

Regarding `COCCNC(=O)N/N=C/c1ccc([N+](=O)[O-])s1`, the result in assay [1] was Active. In assay [2], the Ratio is above 4. Besides, in assay [3], the inhibition is 15%.

As to `COCCNC(=O)N/N=C/c1ccc2no[n+]([O-])c2c1`, the outcome in assay [1] was Active. In assay [2], the Ratio was above 4. In addition, in assay [3], the inhibition came out at 3%.

The values above are taken from ChEMBL document CHEMBL1629474, “Massive screening yields novel and selective Trypanosoma cruzi triosephosphate isomerase dimer-interface-irreversible inhibitors with anti-trypanosomal activity” (Eur J Med Chem, 2010).
